Among the data in ChEMBL document CHEMBL2010709, “Pinophilins A and B, inhibitors of mammalian A-, B-, and Y-family DNA polymerases and human cancer cell proliferation” (J Nat Prod, 2012) are inhibition and Ki values, retold here.

Activity calls are given as the source filed them. The rule behind the calls is not given here.

Experiment [1] is filed under the species Bos taurus. The experiment can be described thus: Competitive inhibition of calf DNA polymerase alpha using dTTP as substrate up to 30 uM by Lineweaver-Burk plot analysis. An outline of the steps:
(§1)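 Kinetics ran in the standard pol assay at 37 °C for 60 min. Either poly(dA)/oligo(dT)18 (A/T = 2/1) or dTTP was varied, with inhibitor at 0, 10, 20 and 30 μM. Km and Vmax came from Lineweaver–Burk plots and Ki from Dixon plots. Pol α was purified from calf thymus by immunoaffinity chromatography.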

Experiment [2] is filed under the species Bos taurus. The experiment can be described thus: Non-competitive inhibition of calf DNA polymerase alpha using ploy(dA)/oligo(dT)18 as substrate up to 30 uM by Lineweaver-Burk plot analysis. An outline of the steps:
as §1

Experiment [3] in a line: Competitive inhibition of calf DNA polymerase alpha using dTTP as substrate by Dixon plot analysis. Also noted: species or system Bos taurus. An outline of the steps:
as §1

Experiment [4] in a line: Non-competitive inhibition of calf DNA polymerase alpha using ploy(dA)/oligo(dT)18 as substrate by Dixon plot analysis. Also noted: species or system Bos taurus. An outline of the steps: as §1
Experiment [5] has as its target T1, DNA polymerase kappa (Homo sapiens, UniProt Q9UBT6).
T1 sequence (Q9UBT6 whole entry): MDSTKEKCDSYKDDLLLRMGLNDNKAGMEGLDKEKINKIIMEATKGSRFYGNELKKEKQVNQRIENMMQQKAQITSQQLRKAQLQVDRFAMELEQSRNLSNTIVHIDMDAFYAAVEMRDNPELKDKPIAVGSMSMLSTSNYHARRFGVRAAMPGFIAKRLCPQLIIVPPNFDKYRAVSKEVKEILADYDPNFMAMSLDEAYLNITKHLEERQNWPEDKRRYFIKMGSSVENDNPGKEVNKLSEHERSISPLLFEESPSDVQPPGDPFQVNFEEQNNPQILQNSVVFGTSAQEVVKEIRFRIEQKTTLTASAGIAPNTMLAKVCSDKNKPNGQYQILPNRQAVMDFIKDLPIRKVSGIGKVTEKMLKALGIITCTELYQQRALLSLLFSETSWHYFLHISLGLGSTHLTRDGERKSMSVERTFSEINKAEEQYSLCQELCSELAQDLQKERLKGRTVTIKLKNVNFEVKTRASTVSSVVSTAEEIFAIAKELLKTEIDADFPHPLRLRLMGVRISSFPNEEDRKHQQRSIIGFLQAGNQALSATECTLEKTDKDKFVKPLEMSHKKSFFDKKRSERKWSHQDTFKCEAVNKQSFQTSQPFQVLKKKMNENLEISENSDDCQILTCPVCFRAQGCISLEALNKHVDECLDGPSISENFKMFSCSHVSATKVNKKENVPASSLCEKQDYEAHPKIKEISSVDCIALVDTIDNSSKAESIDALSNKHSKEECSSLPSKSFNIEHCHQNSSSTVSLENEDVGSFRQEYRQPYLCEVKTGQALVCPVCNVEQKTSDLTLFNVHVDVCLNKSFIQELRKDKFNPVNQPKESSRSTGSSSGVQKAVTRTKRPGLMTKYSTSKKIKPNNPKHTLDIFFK
As to the kind of experiment: Competitive inhibition of human C-terminal-His6-tagged DNA polymerase kappa expressed in Escherichia coli using dTTP as substrate by Dixon plot analysis. Put shortly: as §1

The target in experiment [6] is T1, DNA polymerase kappa. The experiment can be described thus: Non-competitive inhibition of human C-terminal-His6-tagged DNA polymerase kappa expressed in Escherichia coli using ploy(dA)/oligo(dT)18 as substrate by Dixon plot analysis. Put shortly: as §1

Usually Ki stands for a dissociation constant, usually derived from enzyme kinetics or from competition with a known ligand. A higher Ki goes with lower affinity. Regarding `C/C=C/C1=CC2=CC(=O)[C@@](C)(OC(=O)c3c(C)cc(O)cc3O)[C@@H](O)[C@@H]2CO1` [PINOPHILIN A], the inhibition result in the experiment listed under Bos taurus [1] and in the experiment filed under Bos taurus [2] was “Active” throughout. The Ki in experiment [3] is 9.6 µM; in experiment [4] it was 13.8 µM; at DNA polymerase kappa [5], 9.85 µM; at DNA polymerase kappa [6] it was 18.1 µM.
